Kir21 block = Kir2.1 (mouse) channel inhibition; P35561; 310,000 compounds, 0.85% hits; B-score at 10 µM; AID 1672; HEK293-Kir2.1, FluxOR thallium flux fluorescence; hits give low values;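 active means fluorescence ratio B-score at or below minus 3 SD of library scores, with starting-brightness B-score within 2 SD, cut at about -4.2 in these data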;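 further: channel flux triggered by added potassium and thallium sulfate stimulus; B-score of peak minus minimum fluorescence over baseline after thallium stimulus; more negative B-score means stronger Kir2.1 block with less thallium influx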
hERG rescue = compounds protecting human hERG from proarrhythmic drug block; CHO-hERG, FluxOR thallium flux, dofetilide IC70 present; activation (rescue from dofetilide block), less the hit threshold, % at 10 µM; 310,000 compounds, 0.51% hits; AID 1511;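 active means activation above the mean of controls blocked by dofetilide plus 5 SD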;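 further: thallium influx through hERG after potassium depolarization seen as dye fluorescence rise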
Target sequence (Q12809 whole entry, looked up): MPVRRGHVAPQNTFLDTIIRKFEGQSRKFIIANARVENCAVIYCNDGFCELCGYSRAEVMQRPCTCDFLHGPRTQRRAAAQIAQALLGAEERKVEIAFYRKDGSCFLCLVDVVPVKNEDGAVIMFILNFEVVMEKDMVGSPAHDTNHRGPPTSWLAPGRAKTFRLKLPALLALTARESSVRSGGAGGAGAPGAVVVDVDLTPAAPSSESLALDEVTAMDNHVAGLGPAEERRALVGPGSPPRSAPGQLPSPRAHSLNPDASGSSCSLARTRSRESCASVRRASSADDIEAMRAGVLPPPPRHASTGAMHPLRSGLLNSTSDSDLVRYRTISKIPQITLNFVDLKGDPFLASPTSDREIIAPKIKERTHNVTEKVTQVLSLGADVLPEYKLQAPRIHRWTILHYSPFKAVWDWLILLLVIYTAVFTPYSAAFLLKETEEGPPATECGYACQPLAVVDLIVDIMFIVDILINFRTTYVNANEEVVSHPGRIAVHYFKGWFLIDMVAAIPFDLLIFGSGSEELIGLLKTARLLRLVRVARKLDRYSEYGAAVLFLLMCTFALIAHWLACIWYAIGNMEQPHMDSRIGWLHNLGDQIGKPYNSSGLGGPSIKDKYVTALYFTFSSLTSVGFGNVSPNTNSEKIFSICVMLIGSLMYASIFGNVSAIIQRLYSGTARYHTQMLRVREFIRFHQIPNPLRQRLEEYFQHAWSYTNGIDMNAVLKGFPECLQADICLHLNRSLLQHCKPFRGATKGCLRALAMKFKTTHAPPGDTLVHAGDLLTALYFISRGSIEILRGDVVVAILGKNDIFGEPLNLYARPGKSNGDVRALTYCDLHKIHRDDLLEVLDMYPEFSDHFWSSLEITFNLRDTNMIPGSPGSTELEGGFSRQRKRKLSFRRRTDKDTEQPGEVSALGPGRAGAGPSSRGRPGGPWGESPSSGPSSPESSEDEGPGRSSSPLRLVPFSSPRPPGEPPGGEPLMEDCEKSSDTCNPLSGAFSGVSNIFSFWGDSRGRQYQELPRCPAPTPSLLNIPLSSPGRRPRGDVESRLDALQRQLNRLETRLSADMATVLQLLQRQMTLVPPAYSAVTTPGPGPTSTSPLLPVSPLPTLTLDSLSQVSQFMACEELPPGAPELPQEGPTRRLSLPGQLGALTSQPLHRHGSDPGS
KCNQ1 block = blocks the human KCNQ1 potassium channel; AID 2642; B-score at 10 µM; CHO-K1 KCNQ1, FluxOR thallium flux fluorescence; hits give high values; 310,000 compounds, 1.3% hits; P51787;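 active means compounds whose thallium flux B-score, printed positive for inhibition, exceeds three library SD while starting fluorescence stays within three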;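 further: channel opened by potassium depolarization with thallium stimulus after 20 min compound exposure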
KCNK3 block = human KCNK3 channel inhibition, primary screen; 340,000 compounds, 0.84% hits; O14649; CHO-KCNK3 thallium flux, FluxOR fluorescence; hits give low values; AID 602410; B-score at 10 µM;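 active means B-score under library mean minus 4 SD, starting fluorescence ratio at most library mean plus 5 SD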;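 further: more negative B-score means stronger inhibition of thallium flux through KCNK3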
KCNQ1 pot = potentiates or activates the human KCNQ1 potassium channel | AID 2648 | CHO-K1 KCNQ1, thallium flux FluxOR fluorescence; hits give high values | P51787 | B-score at 10 µM | 310,000 compounds, 0.35% hits;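 active means fluorescence ratio B-score, a plate-corrected score, at least three library SD, with initial intensity B-score within 5 SD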
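Material: CHO-K1 cells stably expressing KCNQ1. Medium: assay buffer for compound exposure, DMSO matched across wells. Reagent: K+/Tl+ depolarizing stimulus. Compound dosing: single-concentration screen. Times: 37 °C overnight plating, 90-min dark dye load, 20-min compound pretreatment. Technique: FluxOR Tl+ flux fluorescence.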
KCNK9 block = human KCNK9 channel inhibition. Q9NPC2. B-score at 10 µM. HEK293 KCNK9, FluxOR thallium flux fluorescence; hits give low values. AID 488922. 310,000 compounds, 1.2% hits;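 active means ratio B-score over 3 SD below the library mean, with starting fluorescence within 5 SD of its mean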;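 further: negative B-score means less thallium flux so channel inhibition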
KCNK9 inh conf = confirmation of human KCNK9 potassium channel inhibitors; AID 492992; HEK293 KCNK9 cells, FluxOR thallium flux fluorescence; 4,900 compounds, 43% hits; inhibition, % at 10 µM; shares compounds with KCNK9 block;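 active means thallium signal inhibited by more than 5 SD of the compound-free buffer control wells, on both duplicate plates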;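 further: 0% = assay buffer control wells without compound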
Kir21 sel = mouse Kir2.1 off-target activity of KCNK9 modulators. Kir2.1 cells, FluxOR thallium flux fluorescence. shares compounds with KCNK9 block. 4,900 compounds, 4% hits. AID 492993. inhibition, % at 10 µM;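 active means thallium signal drop more than 5 SD beyond the mean of the no-compound control wells, seen in both duplicate plates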;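 further: signal is fluorescence rise after thallium addition divided by baseline fluorescence; plate controls were assay buffer only for no effect and full block by chlorpromazine control for full effect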
KCNK9 uninduced = non-induced cell nonspecific activity of KCNK9 modulators. shares compounds with KCNK9 block. non-induced KCNK9-HEK293, FluxOR thallium flux. inhibition, % at 10 µM. 4,900 compounds, 40% hits;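 active means thallium signal drop beyond 5 SD of the untreated control mean, on both duplicate plates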;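 further: plate controls were buffer only IC0 wells for no effect and SID17386958 at its maximal inhibitory level for full effect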
* = called active by the depositor. The list is not random: actives were taken first. Their share in the collection is about 3.7%.

Results for CSc1ccc(CN2CCC(N3CC(C)OC(C)C3)CC2)cc1 (stereo unspecified) ?
Kir21 block: 0.33; hERG rescue: -7; KCNQ1 block: inactive; KCNK3 block: inactive; KCNQ1 pot: inactive; KCNK9 block: inactive

What do the screens show for `FC(F)(F)c1ccc(Oc2ccccc2Cl)nc1`?
Kir21 block: -0.22; hERG rescue: -6; KCNQ1 block: inactive; KCNK3 block: inactive; KCNQ1 pot: inactive; KCNK9 block: inactive

Results for CCn1nc(C(=O)OCC(=O)c2cc(C)n(Cc3cccs3)c2C)c2ccccc2c1=O ?
Kir21 block: -0.1; hERG rescue: -17; KCNQ1 block: inactive; KCNK3 block: inactive; KCNQ1 pot: inactive; KCNK9 block: inactive; KCNK9 inh conf: inactive; Kir21 sel: inactive; KCNK9 uninduced: inactive

How did COc1ccc(-c2cc3nc4ccccc4n3c(N)c2C#N)cc1 do in these assays?
Kir21 block: 0.53; hERG rescue: -16; KCNQ1 block: inactive; KCNK3 block: inactive; KCNQ1 pot: inactive; KCNK9 block: inactive

How did O=C(c1cc(COc2cccc(C(F)(F)F)c2)on1)N1CCC(c2ccccc2)CC1 do in these assays?
Kir21 block: 1.2; hERG rescue: -5; KCNQ1 block: inactive; KCNK3 block: inactive; KCNQ1 pot: inactive; KCNK9 block: inactive

What do the screens show for `COc1cccc(/C=N/NC(=O)c2nc(-c3ccccc3)cc(-c3ccccc3)n2)c1O`?
Kir21 block: 1.6; hERG rescue: -28; KCNQ1 block: inactive; KCNK3 block: inactive; KCNQ1 pot: inactive; KCNK9 block: -8.6*; KCNK9 inh conf: inactive; Kir21 sel: inactive; KCNK9 uninduced: inactive

What do the screens show for `Cc1ccc(S(=O)(=O)NCCC(=O)Nc2ccncc2)cc1C`?
Kir21 block: -0.2; hERG rescue: -8; KCNQ1 block: inactive; KCNK3 block: inactive; KCNQ1 pot: inactive; KCNK9 block: inactive

How did COc1cccc(COCCN2CCN(S(=O)(=O)c3ccc(C)cc3)CCC2=O)c1 do in these assays?
Kir21 block: -2.1; hERG rescue: -6; KCNQ1 block: inactive; KCNK3 block: inactive; KCNQ1 pot: inactive; KCNK9 block: inactive; KCNK9 inh conf: inactive; Kir21 sel: inactive; KCNK9 uninduced: inactive

Results for COc1ccc(-c2n(Cc3ccccc3)c3ccccc3[n+]2Cc2ccccc2)cc1 ?
Kir21 block: -1.4; hERG rescue: -11; KCNQ1 block: 8*; KCNK3 block: inactive; KCNQ1 pot: inactive; KCNK9 block: -11*; KCNK9 inh conf: inactive; Kir21 sel: 43%*; KCNK9 uninduced: inactive

How did COc1ccc(OCC(=O)Nc2cccc(OC)c2)cc1 do in these assays?
Kir21 block: 0.81; hERG rescue: -8; KCNQ1 block: inactive; KCNK3 block: inactive; KCNQ1 pot: inactive; KCNK9 block: inactive

What do the screens show for `CC(C)S(=O)(=O)c1csc(NC(=O)Nc2ccc(Cl)cc2)c1`?
Kir21 block: 0.16; hERG rescue: -26; KCNQ1 block: inactive; KCNK3 block: inactive; KCNQ1 pot: inactive; KCNK9 block: inactive

How did CC(Oc1ccc(F)cc1)C(=O)Nc1ccccc1N1CCCCC1 (stereo unspecified) do in these assays?
Kir21 block: -3.3; hERG rescue: -13; KCNQ1 block: 6*; KCNK3 block: inactive; KCNQ1 pot: inactive; KCNK9 block: -8.5*; KCNK9 inh conf: 52%*; Kir21 sel: 46%*; KCNK9 uninduced: 32%*
